What was measured:
[1] = system: U-937, HeLa, H460, 786-O, and MCF-7; assay: 72-hour cytotoxicity across five human cell lines; format: cell-based; details: MTS and SRB cytotoxicity assays
Method in brief: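 Cells were treated with test compound for 72 h. U-937 cells were read by MTS reduction. HeLa, H460, 786-O and MCF-7 cells were read by sulforhodamine B staining. IC50 values are given in nM as the mean with standard deviation, n ≥ 3.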

[2] = system: U-937 and HeLa human cancer cell lines; assay: Anticancer activity screen, cell line not given; format: cell-based
Method in brief: (§1)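 Human cancer cells were exposed continuously to test compound for 72 h. Viability was read by MTS for U-937 cells and by sulforhodamine B staining for HeLa cells. IC50 values are given in nM as the mean of at least three determinations with standard deviation.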

[3] = system: HeLa (cervical carcinoma); assay: 72-hour SRB cytotoxicity assay in HeLa cells; format: cell-based, human; details: read-out: IC50 (HeLa), 72-hour exposure
Method in brief: as §1

[4] = system: U-937 (hystiocytic lymphoma); assay: 72-hour MTS cytotoxicity assay in U-937 cells; format: cell-based, human; details: read-out: IC50 (U-937), 72-hour exposure
Method in brief: as §1

[5] = system: U-937 cells; assay: Annexin V-FITC / propidium iodide apoptosis analysis; format: cell-based, human; details: 24 hours, U-937, 100-times the 72-hour IC50 values

CN1C(=O)[C@@]23C[C@]4([C@]56C[C@@]78SS[C@@](CO)(C(=O)N7[C@H]5Nc5ccccc56)N(C)C8=O)c5ccccc5N[C@@H]4N2C(=O)[C@]1(CO)SS3 [Compound 4, (+)-chaetocin A]
IC50 / potency range (in words) [1]: subnanomolar

CN1C(=O)C(=O)N2C(=C[C@]3(c4c[nH]c5ccccc45)c4ccccc4N[C@H]23)C1=O [Compound 52, (+)-Gliocladin C]
anticancer activity (in words) ([2]; 72-hour exposure, U-937 and HeLa): complete loss of biological activity

(+)-12,12'-dideoxyverticillin A [Compound 3]
IC50 [3]: 7.2 nM | IC50 [4]: 15.5 nM

(+)-chaetocin C [Compound 5]
IC50 / potency range (in words) [1]: subnanomolar | induction of apoptotic cell death [5]: induce caspase-dependent apoptotic cell death

(+)-gliocladin B [Compound 7]
IC50 ([2]; anticancer activity, cell line not specified): > 10 µM
